The values that follow come from ChEMBL document CHEMBL4152256, “Structure-activity relationship of new antimalarial 1-aryl-3-susbtituted propanol derivatives: Synthesis, preliminary toxicity profiling, parasite life cycle stage studies, target exploration, and targeted delivery” (Eur J Med Chem, 2018).

For orientation: IC50 means the midpoint of a concentration-inhibition curve. Higher therefore signals a need for much substance.

The nature of data set [1]: Drug internalization in liposomes assessed as zeta potential at 500 uM in presence of pH 7.4 PBS buffer solution (reference value: -16.48 mV). The settings on record: artificial membrane, pH 7.4, 500 µM. It is filed as physicochemical. In short, it runs like this: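 Zeta potential of liposomes loaded with compound (500 µM drug per 10 mM lipid), measured in the pH 4.0 citrate hydration buffer and again after buffer exchange to PBS pH 7.4; drug-free liposomes of the same lipid composition served as reference.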

The subject of data set [2] is Plasmodium falciparum. The data set can be described thus: Antiplasmodial activity against Plasmodium falciparum 3D7 ring stage forms infected in immunoliposome encapsulated compound pre-loaded human RBC by [3H]-hypoxanthine incorporation assay. The data set is classed as functional, organism-based. The settings on record: 3D7, Erythrocyte.
In data set [3] the test system is Plasmodium falciparum. Description: Ratio of IC50 for antiplasmodial activity against Plasmodium falciparum 3D7 ring stage forms infected in immunoliposome encapsulated compound pre-loaded human RBC by [3H]-hypoxanthine incorporation assay to IC50 for antiplasmodial activity against Plasmodium falciparum 3D7 ring stage forms infected in human non-washed human RBC containing full drug dosages by [3H]-hypoxanthine incorporation assay. The data set is classed as functional.

Data set [4] deals with Plasmodium falciparum. The data set can be described thus: Antiplasmodial activity against chloroquine-sensitive Plasmodium falciparum 3D7 ring forms infected in human RBC incubated for 15 mins followed by compound removal and further incubation for 48 hrs by [3H]-hypoxanthine incorporation assay. It is filed as functional, organism-based. The following applies: 3D7, Erythrocyte.

The test system of data set [5] is Plasmodium falciparum. The data set can be described thus: Ratio of IC50 for antiplasmodial activity against chloroquine-sensitive Plasmodium falciparum 3D7 ring forms infected in human RBC incubated for 15 mins followed by compound removal and further incubation for 48 hrs by [3H]-hypoxanthine incorporation assay to IC50 for antiplasmodial activity against chloroquine-sensitive Plasmodium falciparum 3D7 ring forms infected in human RBC using compound …. The data set is classed as functional.

The test system of data set [6] is Plasmodium falciparum. Description: Antiplasmodial activity against chloroquine-sensitive Plasmodium falciparum 3D7 late forms infected in human RBC incubated for 15 mins followed by compound removal and further incubation for 48 hrs by [3H]-hypoxanthine incorporation assay. It is filed as functional, organism-based. The following applies: 3D7, Erythrocyte.
For data set [7], the system named is Plasmodium falciparum. The data set can be described thus: Antiplasmodial activity against chloroquine-sensitive Plasmodium falciparum 3D7 late forms infected in human RBC using compound encapsulated in to immunoliposome targeted to GPA incubated for 15 mins followed by compound removal and further incubation for 48 hrs by [3H]-hypoxanthine incorporation assay. The following applies: 3D7, Erythrocyte. The data set is classed as functional, organism-based.

Data set [8] relates to Plasmodium falciparum. Description: Ratio of IC50 for antiplasmodial activity against chloroquine-sensitive Plasmodium falciparum 3D7 late forms infected in human RBC incubated for 15 mins followed by compound removal and further incubation for 48 hrs by [3H]-hypoxanthine incorporation assay to IC50 for antiplasmodial activity against chloroquine-sensitive Plasmodium falciparum 3D7 late forms infected in human RBC using compound …. It is filed as functional.

For data set [9], the system named is Plasmodium falciparum. Description: Antiplasmodial activity against Plasmodium falciparum 3D7 late stage forms infected in immunoliposome encapsulated compound pre-loaded human RBC by [3H]-hypoxanthine incorporation assay. It is filed as functional, organism-based. The following applies: 3D7, Erythrocyte.
Data set [10] has as its system Plasmodium falciparum. Description: Ratio of IC50 for antiplasmodial activity against Plasmodium falciparum 3D7 late stage forms infected in immunoliposome encapsulated compound pre-loaded human RBC by [3H]-hypoxanthine incorporation assay to IC50 for antiplasmodial activity against Plasmodium falciparum 3D7 late stage forms infected in human non-washed human RBC containing full drug dosages by [3H]-hypoxanthine incorporation assay. It is filed as functional.

Data set [11] in a line: Genotoxicity in Salmonella typhimurium TA1535 harboring pSK1002 assessed as survival at 0.0005 mg/ml in absence of Sprague-Dawley rat liver S9 fraction after by SOS/umu assay relative to control. It is filed as toxicity, organism-based. The settings on record: salmonella enterica subsp. enterica serovar typhimurium, read-out: Survival.
The nature of data set [12]: Genotoxicity in Salmonella typhimurium TA1535 harboring pSK1002 assessed as umu gene induction at 0.0005 mg/ml in absence of Sprague-Dawley rat liver S9 fraction after by SOS/umu assay relative to control. The settings on record: salmonella enterica subsp. enterica serovar typhimurium, read-out: FC. It is filed as toxicity, organism-based.

Take `N#Cc1ccc(N2CCC(NCCC(O)c3ccc(F)c4ccccc34)CC2)c(C(F)(F)F)c1` (stereo in doubt; 72): in [1], the Activity was -18.2 mV. The IC50 in the data set on Plasmodium falciparum [2] was 514 nM; with Plasmodium falciparum [4], 867 nM; in the data set with Plasmodium falciparum [6], 916 nM; with Plasmodium falciparum [7], 175 nM; in the data set with Plasmodium falciparum [9], 443 nM. Also, the “Ratio IC50” value is listed as 2.8 in the data set on Plasmodium falciparum [3], 5.9 in the data set on Plasmodium falciparum [5], 5.2 in the data set on Plasmodium falciparum [8] and 1.5 with Plasmodium falciparum [10].
On to `OC(CCN1CCN(C(c2ccccc2)c2ccccc2)CC1)c1ccc(F)c(F)c1` (configuration not stated), for which, in [11], the viability at 0.0005 mg/ml is 110%. Further, the fold induction at 0.0005 mg/ml in data set [12] turned out to be 0.7.
